Results from ChEMBL document CHEMBL1122056, “Synthesis and biochemical properties of chemically stable product analogues of the reaction catalyzed by S-adenosyl-L-methionine decarboxylase” (J Med Chem, 1982).

Columns and labels:
[1] = target: T1, S-adenosylmethionine decarboxylase proenzyme (Rattus norvegicus, UniProt P17708); assay: In vitro inhibitory activity against S-adenosyl-L-methionine decarboxylase using liver from rat in presence of 1 mM putrescine
T1 sequence (P17708 whole entry): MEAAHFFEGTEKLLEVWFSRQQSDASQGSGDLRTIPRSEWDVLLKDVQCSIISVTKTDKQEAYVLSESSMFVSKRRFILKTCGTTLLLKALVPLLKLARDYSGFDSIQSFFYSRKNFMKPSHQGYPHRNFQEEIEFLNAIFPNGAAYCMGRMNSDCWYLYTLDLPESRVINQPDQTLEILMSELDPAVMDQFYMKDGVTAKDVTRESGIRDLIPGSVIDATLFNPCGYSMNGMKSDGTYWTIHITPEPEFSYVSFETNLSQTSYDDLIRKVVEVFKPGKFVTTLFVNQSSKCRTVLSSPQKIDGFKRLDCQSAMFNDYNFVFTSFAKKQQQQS
Procedure, shortened: (§1)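 Enzyme source: liver of rats injected with MGBG·2HCl (80 mg/kg) 22 h before sacrifice. The extract was taken through a 10500g centrifugation and an (NH4)2SO4 precipitation. Decarboxylation of S-adenosyl-L-[carboxy-14C]methionine was measured as 14CO2 release, with or without 1 mM putrescine. Competitive inhibition was judged from Lineweaver-Burk plots, and Ki was read from Dixon plots.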

[2] = target: T1, S-adenosylmethionine decarboxylase proenzyme; assay: In vitro inhibitory activity against S-adenosyl-L-methionine decarboxylase using liver from rat in absence of putrescine; procedure, shortened: as §1
[3] = target: T2, S-adenosylmethionine decarboxylase proenzyme (Rattus norvegicus) (UniProt P17708); assay: Time required for the half inactivation of S-Adenosyl-L-methionine decarboxylase was determined with 0.2 mM of Compound along with 1 mM NaBH3CN
T2 sequence (whole entry): T1 sequence (P17708 whole entry)
Procedure, shortened: (§2)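 The partly purified rat liver enzyme, from MGBG-treated rats, was incubated at 37 °C in 30 mM sodium phosphate pH 7.1 with 5 mM dithiothreitol and the stated additions. Aliquots were taken at intervals and assayed for remaining activity with S-adenosyl-L-[carboxy-14C]methionine. The half-inactivation time was obtained by a least-squares fit of the data points.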

[4] = target: T2, S-adenosylmethionine decarboxylase proenzyme (Rattus norvegicus); assay: Time required for the half inactivation of S-Adenosyl-L-methionine decarboxylase was determined with 0.2 mM of compound; procedure, shortened: as §2
[5] = target: T2, S-adenosylmethionine decarboxylase proenzyme (Rattus norvegicus); assay: Time required for the half inactivation of S-Adenosyl-L-methionine decarboxylase was determined with 0.2 mM of compound along with 1 mM NaBH3CN; procedure, shortened: as §2
[6] = target: T2, S-adenosylmethionine decarboxylase proenzyme (Rattus norvegicus); assay: Time required for the half inactivation of S-adenosyl-L-methionine decarboxylase was determined with 0.5 mM of compound
[7] = target: T2, S-adenosylmethionine decarboxylase proenzyme (Rattus norvegicus); assay: Time required for the half inactivation of S-adenosyl-L-methionine decarboxylase with 0.5 mM of compound along with 0.05 mM of [5-(6-Amino-purin-9-yl)-3,4-dihydroxy-tetrahydro-furan-2-ylmethyl]-dimethyl-sulfonium; iodide; procedure, shortened: as §2
[8] = target: T2, S-adenosylmethionine decarboxylase proenzyme (Rattus norvegicus); assay: Time required for the half inactivation of S-adenosyl-L-methionine decarboxylase with 1 mM of compound along with 0.05 mM of [5-(6-Amino-purin-9-yl)-3,4-dihydroxy-tetrahydro-furan-2-ylmethyl]-dimethyl-sulfonium; iodide; details: in the assay text read “0.2 mM of compound” for “1 mM of compound”; procedure, shortened: as §2

Structure (SMILES) | Ki [1] [µM] | Ki [2] [µM] | Inactivation time [3] [min] | Inactivation time [4] [min] | Inactivation time [5] [min] | Inactivation time [6] [min] | Inactivation time [7] [min] | Inactivation time [8] [min]
C[S+](C)C[C@H]1O[C@@H](n2cnc3c(N)ncnc32)[C@H](O)[C@@H]1O | 2 | 20 | – | – | – | – | – | –
NCCNC[C@H]1OC(n2cnc3c(N)ncnc32)[C@H](O)[C@@H]1O (some centres undefined) | 70 | 540 | – | – | – | – | – | –
NCCCNC[C@H]1OC(n2cnc3c(N)ncnc32)[C@H](O)[C@@H]1O (some centres undefined) | 50 | – | 25 | 250 | – | – | – | –
C[S+](CC[C@H](N)C(=O)[O-])C[C@H]1O[C@@H](n2cnc3c(N)ncnc32)[C@H](O)[C@@H]1O (some centres undefined) [ADEMETIONINE] | 60 | 300 | – | 100 | 25 | – | – | –
CNCCCNC[C@H]1OC(n2cnc3c(N)ncnc32)[C@H](O)[C@@H]1O (some centres undefined) | 600 | – | – | – | – | – | – | –
N=C(N)NC[C@H]1OC(n2cnc3c(N)ncnc32)[C@H](O)[C@@H]1O (some centres undefined) | 80 | 1000 | – | – | – | – | – | –
NC[C@H]1O[C@@H](n2cnc3c(N)ncnc32)[C@H](O)[C@@H]1O | 200 | 1700 | – | – | – | – | – | –
CN(CCC#N)C[C@H]1OC(n2cnc3c(N)ncnc32)[C@H](O)[C@@H]1O (some centres undefined) | 300 | 2800 | – | – | – | – | – | –
CN(CCCN)C[C@H]1OC(n2cnc3c(N)ncnc32)[C@H](O)[C@@H]1O (some centres undefined) | 60 | 380 | – | 93 | 12 | 41 | 98 | 50
C[S+](CCCN)C[C@H]1OC(n2cnc3c(N)ncnc32)[C@H](O)[C@@H]1O (some centres undefined) | 3 | 40 | – | 100 | 10 | – | – | –
